Molecules are shown by their SMILES. Inconclusive results are not listed. Activity calls are given as the source filed them.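 How the source made its calls: active means inhibition of 30% or more at any tested concentration; inactive means the rest, inconclusive results apart.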

Data on 13 compounds can be found in PubChem BioAssay AID602315 (Southern Research Specialized Biocontainment Screening …, 2012).

The target in this experiment is M1-family alanyl aminopeptidase (Plasmodium falciparum 3D7). As to the kind of experiment: Inhibition of P. falciparum M1 alanyl aminopeptidase – biochemical, QFRET, set 3, counter-screen for PfM17LAP inhibitor project, dose response (AID 602315). As to conditions: recombinant PfM1AAP, H-Leu-NHMec fluorogenic cleavage; for inhibition: at 100 µM (top of the series). An outline of the steps: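 Times: enzyme–substrate reaction 90 min at room temperature. Material: purified recombinant Plasmodium falciparum M1-family alanyl aminopeptidase (PfM1AAP). Technique: fluorescence of released NHMec, excitation 370 nm, emission 460 nm. Read-out basis: % inhibition and fitted IC50. Repeats: triplicate wells per concentration. Reagent: fluorogenic peptide H-Leu-NHMec as substrate, 0.1 mM final.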
On the technique in general: Counterscreens check selectivity or assay interference.

With `CCCCOc1ccc(C(C)(C)C(=O)O)cc1`, the inhibition result is “inactive”.
On the same count and under the same terms, to `CCCCOc1ccc(C(C)(C)C(=O)NO)cc1` belongs “inactive”.
For `CCCCOc1ccc(C(C)C(=O)O)cc1` (stereo not drawn), the inhibition result is “inactive”.
Broadly, the IC50 is the concentration that gives 50% inhibition. On to `CCCOc1ccc(CC(=O)NO)cc1`, for which the half-maximal inhibitory concentration (IC50) is 16.7 µM.
Regarding `CCCCOc1ccc(CN(O)C(=O)c2ccccc2)cc1`, the inhibition entry is “inactive”.
As to `CCCCOc1cccc(CC(=O)NO)c1`, the IC50 is 26 µM.
`CN(C)CCOc1ccc(CC(=O)O)cc1`: the inhibition result was “inactive”.
Same read-out and setting: to `O=C(NO)c1ccc2ccccc2c1` belongs “inactive”.
As to `CCC(C)Oc1ccc(CC(=O)NO)cc1` (stereo not drawn), the IC50 was 20.2 µM.
Turning to `CCCCOc1ccc(C(C)C(=O)NO)cc1` (stereo not drawn), the IC50 is 28.2 µM.
`CCCCOc1cccc(CC(=O)OC)c1`: the inhibition entry was “inactive”.
Consider `CCCCOc1ccc(CN(O)C(C)=O)cc1`, for which the inhibition result was “inactive”.
For `CCCCOc1ccc(C(C)C(=O)OC)cc1` (stereo not drawn), the inhibition entry is “inactive”.
